pKi: −log10 of the molar value. Calls of active or inactive are those of the source. The calls are words filed in the database; no cut-off is given here.
Key:
[1] = Inhibition of aminoglycoside 6'-N-acetyltransferase Ib (unknown origin)-mediated acetylation expressed in Escherichia coli using 5 to 72 uM acetyl CoA and 25 uM kanamycin A as substrate preincubated for 10 mins followed by enzyme addition by spectrophotometric analysis
Procedure, shortened: (§1)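 Enzyme partially purified on DEAE from arabinose-induced E. coli, in 20 mM Tris pH 7.5 with 0.2 mM DTNB and 10% DMSO. Inhibitor at a range of concentrations, acetyl CoA 5–72 μM, kanamycin A 25 μM. 10 min room-temperature preincubation before enzyme. CoA-SH release read at 412 nm. Ki from initial velocities by nonlinear regression, in triplicate.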

[2] = Inhibition of aminoglycoside 6'-N-acetyltransferase Ib (unknown origin)-mediated acetylation expressed in Escherichia coli using kanamycin A and acetyl CoA as substrate at 100 uM preincubated for 10 mins followed by enzyme addition by spectrophotometric analysis relative to control
Procedure, shortened: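 Enzyme: thioredoxin-fused AAC(6′)-Ib, arabinose-induced in E. coli, partially purified by DEAE ion exchange. Reaction: 20 mM Tris pH 7.5, 0.2 mM DTNB, 50 μM acetyl CoA, 18 μM kanamycin A, compound at 100 μM in 10% DMSO. Mix held 10 min at room temperature before enzyme added. CoA–SH release read at 412 nm. Percent inhibition from initial velocities versus no-compound reactions; mean of three experiments.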

[3] = Inhibition of aminoglycoside 6'-N-acetyltransferase Ib (unknown origin)-mediated acetylation expressed in Escherichia coli using 3 to 18 uM kanamycin A and 100 uM acetyl CoA as substrate preincubated for 10 mins followed by enzyme addition by spectrophotometric analysis
Procedure, shortened: as §1, with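 “concentrations, kanamycin A 3–18 μM,” for “concentrations,”, “100” for “5–72 μM, kanamycin A 25”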

[4] = Competitive inhibition of aminoglycoside 6'-N-acetyltransferase Ib (unknown origin) expressed in Escherichia coli using kanamycin A as substrate by Lineweaver-Burk plot analysis in presence of acetyl CoA
Procedure, shortened: (§2)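 Partially purified His-Patch thioredoxin-fused enzyme from E. coli (pBAD102, arabinose-induced), in 20 mM Tris pH 7.5 with 0.2 mM DTNB. Kanamycin A varied 3–18 μM with acetyl CoA fixed at 100 μM, at several inhibitor concentrations. Mix held 10 min at room temperature before enzyme. Initial rates followed at 412 nm, mode assigned from Lineweaver-Burk plots, in triplicate.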

[5] = Non-competitive inhibition of aminoglycoside 6'-N-acetyltransferase Ib (unknown origin) expressed in Escherichia coli using acetyl CoA as substrate by Lineweaver-Burk plot analysis in presence of kanamycin A
Procedure, shortened: as §2, with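 “Acetyl CoA” for “Kanamycin A”, “5–72” for “3–18”, “kanamycin A” for “acetyl CoA”, “25” for “100”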

[6] = Inhibition of aminoglycoside 6'-N-acetyltransferase Ib (unknown origin)-mediated acetylation expressed in Escherichia coli using kanamycin A and acetyl CoA as substrate at 100 uM preincubated for 10 mins followed by enzyme addition by spectrophotometric analysis in presence of Triton X-100
Procedure, shortened: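 Compound at 100 μM in 10% DMSO, with 20 mM Tris pH 7.5, 0.2 mM DTNB, 50 μM acetyl CoA, 18 μM kanamycin A and 0.01% Triton X-100. Preincubated 10 min at room temperature, then partially purified enzyme added. Absorbance at 412 nm gave initial velocities. Percent inhibition taken against compound-free reactions, mean of three experiments.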

Structure (SMILES) | pKi [1] | inhibition [2] | pKi [3] | further results
O=C1NC(=O)N(c2ccc(Cl)cc2)C(=O)/C1=C\c1ccco1 | 4.13 | 60% | 4.48 | 
Cc1ccc(N2C(=O)NC(=O)/C(=C\c3ccccc3OCc3ccc(C(=O)O)cc3)C2=O)cc1C | 3.53 | 27% | 3.81 | 
O=C(O)c1ccccc1-c1ccc(C=C2C(=O)N(c3ccccc3)C(=S)N(c3ccccc3)C2=O)o1 |  | 52% |  | pKi [4]: 4.92; pKi [5]: 4.46
Cc1ccc(N2C(=O)NC(=O)/C(=C\c3ccccc3OCc3ccc(C(=O)O)cc3)C2=O)cc1 | 3.59 | 30% | 3.80 | 
O=C1/C(=C/c2ccco2)C(=O)N(c2ccc(Br)cc2)C(=S)N1c1ccccc1 |  |  |  | inhibition [6]: inactive
Cc1cccc(N2C(=O)/C(=C/c3ccc(OCc4cccc(C(=O)O)c4)cc3)C(=O)NC2=S)c1 | 4.01 | 33% | 4.08 | 
O=C1NC(=O)N(c2ccccc2)C(=O)/C1=C\c1ccco1 | 4.80 | 65% | 4.82 | 
CCc1ccc(N2C(=O)NC(=O)/C(=C\c3ccccc3OCc3ccc(C(=O)O)cc3)C2=O)cc1 | 3.74 | 30% | 3.86 | 
O=C1NC(=O)N(c2ccc(O)cc2)C(=O)/C1=C/c1ccccc1OCc1ccc(C(=O)O)cc1 | 3.53 | 30% | 3.89 | 
O=C1C[C@H](c2ccc3cccc(O)c3n2)c2ccc(N3CCOC3=O)cc2N1 |  | 0% |  | 
O=C1NC(=O)N(c2ccccc2)C(=O)/C1=C/c1cc(Cl)ccc1OCc1ccc(C(=O)O)cc1 |  | 0% |  | 
O=C1C(=Cc2ccco2)C(=O)N(c2ccccc2)C(=S)N1c1ccccc1 |  | 0% |  | 
Cc1cccc(N2C(=O)/C(=C/c3ccccc3OCc3ccc(C(=O)O)cc3)C(=O)NC2=S)c1 |  | 27% |  | pKi [4]: 3.85; pKi [5]: 3.57
Cn1c(COc2nnc(-c3ccccc3)c3ccccc23)nc2ccccc21 |  | 0% |  | 
CCc1cc(Br)ccc1N1C(=O)[C@H]2C3c4ccccc4C(c4ccccc43)[C@@H]2C1=O |  | 0% |  | 
Cc1ccc(-c2nnn(CC(=O)Nc3ccc4c(c3)OCCO4)n2)cc1 |  | 0% |  | 
O=C(Nc1nccs1)c1cccc(N2C(=O)c3cccc4c([N+](=O)[O-])ccc(c34)C2=O)c1 |  | 0% |  | 
Cc1ccc2nc(C)cc(C(=O)OCC(=O)c3ccc(-c4ccccc4)cc3)c2c1 |  | 0% |  | 
O=C1NC(=S)N(c2ccccc2)C(=O)/C1=C/c1ccc(OCc2ccccc2)cc1 |  | 0% |  | 
Cc1cccc(C)c1NC(=O)C(Cc1c[nH]c2ccccc12)NC(=O)Oc1ccccc1 (centres undefined) |  | 0% |  | 
Cc1ccc(S(=O)(=O)Nc2c3ccccc3c(O)c3c4c(oc23)CC(C)(C)CC4=O)cc1 |  | 0% |  | 
